In brackets after ≈: the same amount, converted by molar mass.
Tested on: Escherichia coli
Assay: Compound was evaluated for its antibacterial activity against Escherichia coli 0157:H7
Format: functional
Details: not given

SMILES	MIC [mg/L]
C[C@@H](O)[C@H]1C(=O)N2C(C(=O)O)=C(S[C@@H]3CN[C@H](C(=O)N4CC/C(=N/O)C4)C3)[C@H](C)[C@H]12	0.016 (≈ 0.0365 µM)

Tested on: Klebsiella pneumoniae
Assay: Compound was evaluated for its antibacterial activity against Klebsiella pneumoniae 10 ESBL
Format: functional
Details: not given

SMILES	MIC [mg/L]
C[C@@H](O)[C@H]1C(=O)N2C(C(=O)O)=C(S[C@@H]3CN[C@H](C(=O)N4CC/C(=N/O)C4)C3)[C@H](C)[C@H]12	0.016 (≈ 0.0365 µM)

Tested on: Escherichia coli
Assay: Compound was evaluated for its antibacterial activity against Escherichia coli CCARM 1109 MDR
Format: functional
Details: not given

SMILES	MIC [mg/L]
C[C@@H](O)[C@H]1C(=O)N2C(C(=O)O)=C(S[C@@H]3CN[C@H](C(=O)N4CC/C(=N/O)C4)C3)[C@H](C)[C@H]12	0.06 (≈ 0.137 µM)

Tested on: Pseudomonas aeruginosa
Assay: Compound was evaluated for its antibacterial activity against Pseudomonas aeruginosa 3 MDR
Format: functional
Details: not given

SMILES	MIC [mg/L]
C[C@@H](O)[C@H]1C(=O)N2C(C(=O)O)=C(S[C@@H]3CN[C@H](C(=O)N4CC/C(=N/O)C4)C3)[C@H](C)[C@H]12	8 (≈ 18.2 µM)

Tested on: Shigella sonnei
Assay: Compound was evaluated for its antibacterial activity against Shigella sonnei ATCC 9290
Format: functional
Details: not given

SMILES	MIC [mg/L]
C[C@@H](O)[C@H]1C(=O)N2C(C(=O)O)=C(S[C@@H]3CN[C@H](C(=O)N4CC/C(=N/O)C4)C3)[C@H](C)[C@H]12	0.016 (≈ 0.0365 µM)

Tested on: Escherichia coli
Assay: Compound was evaluated for its antibacterial activity against Escherichia coli CCARM 1110 MDR
Format: functional
Details: not given

SMILES	MIC [mg/L]
C[C@@H](O)[C@H]1C(=O)N2C(C(=O)O)=C(S[C@@H]3CN[C@H](C(=O)N4CC/C(=N/O)C4)C3)[C@H](C)[C@H]12	0.06 (≈ 0.137 µM)

Tested on: Klebsiella pneumoniae
Assay: Compound was evaluated for its antibacterial activity against Klebsiella pneumoniae 3 ESBL
Format: functional
Details: not given

SMILES	MIC [mg/L]
C[C@@H](O)[C@H]1C(=O)N2C(C(=O)O)=C(S[C@@H]3CN[C@H](C(=O)N4CC/C(=N/O)C4)C3)[C@H](C)[C@H]12	0.13 (≈ 0.296 µM)

Tested on: Escherichia coli
Assay: Compound was evaluated for its antibacterial activity against Escherichia coli CCARM 1115 MDR
Format: functional
Details: not given

SMILES	MIC [mg/L]
C[C@@H](O)[C@H]1C(=O)N2C(C(=O)O)=C(S[C@@H]3CN[C@H](C(=O)N4CC/C(=N/O)C4)C3)[C@H](C)[C@H]12	0.03 (≈ 0.0684 µM)

Tested on: Pseudomonas aeruginosa
Assay: Compound was evaluated for its antibacterial activity against Pseudomonas aeruginosa ATCC 27853
Format: functional
Details: not given

SMILES	MIC [mg/L]
C[C@@H](O)[C@H]1C(=O)N2C(C(=O)O)=C(S[C@@H]3CN[C@H](C(=O)N4CC/C(=N/O)C4)C3)[C@H](C)[C@H]12	1 (≈ 2.28 µM)

Tested on: Pseudomonas aeruginosa
Assay: Compound was evaluated for its antibacterial activity against Pseudomonas aeruginosa 1 MDR
Format: functional
Details: not given

SMILES	MIC [mg/L]
C[C@@H](O)[C@H]1C(=O)N2C(C(=O)O)=C(S[C@@H]3CN[C@H](C(=O)N4CC/C(=N/O)C4)C3)[C@H](C)[C@H]12	1 (≈ 2.28 µM)

Tested on: Klebsiella pneumoniae
Assay: Compound was evaluated for its antibacterial activity against Klebsiella pneumoniae 2 ESBL
Format: functional
Details: not given

SMILES	MIC [mg/L]
C[C@@H](O)[C@H]1C(=O)N2C(C(=O)O)=C(S[C@@H]3CN[C@H](C(=O)N4CC/C(=N/O)C4)C3)[C@H](C)[C@H]12	0.03 (≈ 0.0684 µM)

Tested on: Staphylococcus aureus
Assay: Antibacterial activity against Staphylococcus aureus 285
Format: functional
Details: not given

SMILES	MIC [mg/L]
C[C@@H](O)[C@H]1C(=O)N2C(C(=O)O)=C(S[C@@H]3CN[C@H](C(=O)N4CC/C(=N/O)C4)C3)[C@H](C)[C@H]12	0.195 (≈ 0.445 µM)

Tested on: Staphylococcus aureus
Assay: Antibacterial activity against Staphylococcus aureus 503
Format: functional
Details: not given

SMILES	MIC [mg/L]
C[C@@H](O)[C@H]1C(=O)N2C(C(=O)O)=C(S[C@@H]3CN[C@H](C(=O)N4CC/C(=N/O)C4)C3)[C@H](C)[C@H]12	0.098 (≈ 0.223 µM)

Tested on: Escherichia coli
Assay: Compound was evaluated for its antibacterial activity against Escherichia coli CCARM 1112 MDR
Format: functional
Details: not given

SMILES	MIC [mg/L]
C[C@@H](O)[C@H]1C(=O)N2C(C(=O)O)=C(S[C@@H]3CN[C@H](C(=O)N4CC/C(=N/O)C4)C3)[C@H](C)[C@H]12	0.016 (≈ 0.0365 µM)

Tested on: Pseudomonas aeruginosa
Assay: Antibacterial activity against Pseudomonas aeruginosa 9027
Format: functional
Details: not given
Method in brief: (§1)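 MIC was determined by agar dilution on Mueller–Hinton medium.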

SMILES	MIC [mg/L]
C[C@@H](O)[C@H]1C(=O)N2C(C(=O)O)=C(S[C@@H]3CN[C@H](C(=O)N4CC/C(=N/O)C4)C3)[C@H](C)[C@H]12	0.391 (≈ 0.892 µM)

Tested on: Escherichia coli
Assay: Antibacterial activity against Escherichia coli 1507E
Format: functional
Details: not given
Method in brief: as §1

SMILES	MIC [mg/L]
C[C@@H](O)[C@H]1C(=O)N2C(C(=O)O)=C(S[C@@H]3CN[C@H](C(=O)N4CC/C(=N/O)C4)C3)[C@H](C)[C@H]12	0.025 (≈ 0.057 µM)

Tested on: Klebsiella pneumoniae
Assay: Compound was evaluated for its antibacterial activity against Klebsiella pneumoniae 7 ESBL
Format: functional
Details: not given

SMILES	MIC [mg/L]
C[C@@H](O)[C@H]1C(=O)N2C(C(=O)O)=C(S[C@@H]3CN[C@H](C(=O)N4CC/C(=N/O)C4)C3)[C@H](C)[C@H]12	0.06 (≈ 0.137 µM)

Tested on: Enterobacter cloacae
Assay: Compound was evaluated for its antibacterial activity against Enterobacter cloacae P99
Format: functional
Details: not given

SMILES	MIC [mg/L]
C[C@@H](O)[C@H]1C(=O)N2C(C(=O)O)=C(S[C@@H]3CN[C@H](C(=O)N4CC/C(=N/O)C4)C3)[C@H](C)[C@H]12	0.13 (≈ 0.296 µM)

Tested on: Pseudomonas aeruginosa
Assay: Antibacterial activity against Pseudomonas aeruginosa 1771M
Format: functional
Details: not given
Method in brief: as §1

SMILES	MIC [mg/L]
C[C@@H](O)[C@H]1C(=O)N2C(C(=O)O)=C(S[C@@H]3CN[C@H](C(=O)N4CC/C(=N/O)C4)C3)[C@H](C)[C@H]12	0.195 (≈ 0.445 µM)

Tested on: Pseudomonas aeruginosa
Assay: Antibacterial activity against Pseudomonas aeruginosa 1592E
Details: not given

SMILES	MIC [mg/L]
C[C@@H](O)[C@H]1C(=O)N2C(C(=O)O)=C(S[C@@H]3CN[C@H](C(=O)N4CC/C(=N/O)C4)C3)[C@H](C)[C@H]12	0.391 (≈ 0.892 µM)

Tested on: Escherichia coli
Assay: Compound was evaluated for its antibacterial activity against Escherichia coli CCARM 1116 MDR
Format: functional
Details: not given

SMILES	MIC [mg/L]
C[C@@H](O)[C@H]1C(=O)N2C(C(=O)O)=C(S[C@@H]3CN[C@H](C(=O)N4CC/C(=N/O)C4)C3)[C@H](C)[C@H]12	0.016 (≈ 0.0365 µM)

Tested on: Klebsiella pneumoniae
Assay: Compound was evaluated for its antibacterial activity against Klebsiella pneumoniae 9 ESBL
Format: functional
Details: not given

SMILES	MIC [mg/L]
C[C@@H](O)[C@H]1C(=O)N2C(C(=O)O)=C(S[C@@H]3CN[C@H](C(=O)N4CC/C(=N/O)C4)C3)[C@H](C)[C@H]12	0.03 (≈ 0.0684 µM)

Tested on: Escherichia coli
Assay: Compound was evaluated for its antibacterial activity against Escherichia coli DC 0
Format: functional
Details: not given

SMILES	MIC [mg/L]
C[C@@H](O)[C@H]1C(=O)N2C(C(=O)O)=C(S[C@@H]3CN[C@H](C(=O)N4CC/C(=N/O)C4)C3)[C@H](C)[C@H]12	0.03 (≈ 0.0684 µM)

Tested on: not listed separately
Assay: Compound was evaluated for its relative half life of hydrolysis to meropenem by partially purified porcine renal dihydropeptidase-I (DHP-I)
Format: functional
Details: Sus scrofa

SMILES	relative t1/2 (DHP-I hydrolysis vs meropenem)
C[C@@H](O)[C@H]1C(=O)N2C(C(=O)O)=C(S[C@@H]3CN[C@H](C(=O)N4CC/C(=N/O)C4)C3)[C@H](C)[C@H]12	1.03

Tested on: Staphylococcus aureus
Assay: Antibacterial activity against Staphylococcus aureus SG 511
Format: functional
Details: not given

SMILES	MIC [mg/L]
C[C@@H](O)[C@H]1C(=O)N2C(C(=O)O)=C(S[C@@H]3CN[C@H](C(=O)N4CC/C(=N/O)C4)C3)[C@H](C)[C@H]12	0.195 (≈ 0.445 µM)

Tested on: Salmonella enteritidis
Assay: Compound was evaluated for its antibacterial activity against […] enteritidis 3
Format: functional, Salmonella enterica subsp. enterica serovar Enteritidis
Details: Salmonella enterica

SMILES	MIC [mg/L]
C[C@@H](O)[C@H]1C(=O)N2C(C(=O)O)=C(S[C@@H]3CN[C@H](C(=O)N4CC/C(=N/O)C4)C3)[C@H](C)[C@H]12	0.016 (≈ 0.0365 µM)

Tested on: Klebsiella pneumoniae
Assay: Compound was evaluated for its antibacterial activity against Klebsiella pneumoniae 8 ESBL
Format: functional
Details: not given

SMILES	MIC [mg/L]
C[C@@H](O)[C@H]1C(=O)N2C(C(=O)O)=C(S[C@@H]3CN[C@H](C(=O)N4CC/C(=N/O)C4)C3)[C@H](C)[C@H]12	0.25 (≈ 0.57 µM)

Source: ChEMBL document CHEMBL1145884, “Synthesis and biological activity of novel 1beta-methylcarbapenems with oxyiminopyrrolidinylamide moiety” (2003)
